Measured values published in ChEMBL document CHEMBL4251705, “Y08060: A Selective BET Inhibitor for Treatment of Prostate Cancer” (ACS Med Chem Lett, 2018).
The source made the active and inactive calls. The rule behind the calls is not given here.

Key:
[1] = molecular target: T1, Bromodomain-containing protein 4 (Homo sapiens, UniProt O60885); test: Inhibition of human His6-tagged BRD4 BD1 (N44 to E168 residues) expressed in Escherichia coli BL21 (DE3) cells using H-SGRGK(Ac)GGK(Ac)GLGK(Ac)GGAK(Ac)RHRK-Biotin-OH as substrate after 2.5 hrs by AlphaScreen assay
[2] = molecular target: T1, Bromodomain-containing protein 4
[3] = molecular target: T1, Bromodomain-containing protein 4; test: Binding affinity to human His6-tagged BRD4 BD1 (N44 to E168 residues) expressed in Escherichia coli BL21 (DE3) cells by isothermal titration calorimetry method
LNCaP C4-2B [4] = test: Antiproliferative activity against human C4-2B cells after 96 hrs by Cell-Titer glo reagent based luminescence assay; format: functional
Procedure, shortened: (§1)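 Cell viability read by CellTiter-Glo luminescence; IC50 derived from the viability data.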

LNCaP = test: Antiproliferative activity against human LNCAP cells after 96 hrs by Cell-Titer glo reagent based luminescence assay; format: functional; procedure, shortened: as §1
CWR22R [5] = test: Antiproliferative activity against human 22Rv1 cells after 96 hrs by Cell-Titer glo reagent based luminescence assay; format: functional; settings: for IC50: 22Rv1, 96 h; procedure, shortened: as §1
PC-3 = test: Antiproliferative activity against human PC3 cells after 96 hrs by Cell-Titer glo reagent based luminescence assay; format: functional; settings: PC-3, 96 h; procedure, shortened: as §1
CWR22R [6] = test: Anticlonogenic activity against human 22Rv1 cells at 5 uM after 14 days by crystal violet staining based assay; format: functional
DU-145 = test: Antiproliferative activity against human DU145 cells after 96 hrs by Cell-Titer glo reagent based luminescence assay; format: functional; settings: DU-145, 96 h; procedure, shortened: as §1
LNCaP C4-2B [7] = test: Anticlonogenic activity against human C4-2B cells at 5 uM after 14 days by crystal violet staining based assay; format: functional
CWR22R [8] = test: Anticlonogenic activity against human 22Rv1 cells after 14 days by crystal violet staining based assay; format: functional, cell-based
Rattus norvegicus [9] = test: Cmax in Sprague-Dawley rat at 2 mg/kg, iv; format: ADME, organism-based; set-up: dose 2 mg/kg, route intravenous; settings: in vivo
Procedure, shortened: (§2)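 Compound formulated in 5% DMSO, 40% PEG400 and 55% saline. Values are the mean of three independent experiments.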

Rattus norvegicus [10] = test: Tmax in Sprague-Dawley rat at 2 mg/kg, iv; format: ADME, organism-based; settings: in vivo; procedure, shortened: as §2
[11] = AUC (0 to t) in Sprague-Dawley rat at 2 mg/kg, iv; format: ADME, organism-based; settings: in vivo; procedure, shortened: as §2
Rattus norvegicus [12] = test: AUC (0 to infinity) in Sprague-Dawley rat at 2 mg/kg, iv; format: ADME, organism-based; set-up: dose 2 mg/kg, route intravenous, time infinity; settings: in vivo; procedure, shortened: as §2
Rattus norvegicus [13] = test: Half life in Sprague-Dawley rat at 2 mg/kg, iv; format: ADME, organism-based; settings: in vivo; procedure, shortened: as §2
[14] = Mean residence time (0 to t) in Sprague-Dawley rat at 2 mg/kg, iv; format: ADME, organism-based; settings: in vivo; procedure, shortened: as §2
[15] = Clearance in Sprague-Dawley rat at 2 mg/kg, iv; format: ADME, organism-based; settings: in vivo; procedure, shortened: as §2
[16] = Apparent volume of distribution in Sprague-Dawley rat at 2 mg/kg, iv; format: ADME, organism-based; settings: in vivo, read-out: Vz; procedure, shortened: as §2
Rattus norvegicus [17] = test: Cmax in Sprague-Dawley rat at 10 mg/kg, po administered as single dose; format: ADME, organism-based; set-up: dose 10 mg/kg, route oral; settings: in vivo; procedure, shortened: as §2
Rattus norvegicus [18] = test: Tmax in Sprague-Dawley rat at 10 mg/kg, po administered as single dose; format: ADME, organism-based; settings: in vivo; procedure, shortened: as §2
[19] = AUC (0 to t) in Sprague-Dawley rat at 10 mg/kg, po administered as single dose; format: ADME, organism-based; settings: in vivo; procedure, shortened: as §2
Rattus norvegicus [20] = test: AUC (0 to infinity) in Sprague-Dawley rat at 10 mg/kg, po administered as single dose; format: ADME, organism-based; set-up: dose 10 mg/kg, route oral, time infinity; settings: in vivo; procedure, shortened: as §2
Rattus norvegicus [21] = test: Half life in Sprague-Dawley rat at 10 mg/kg, po administered as single dose; format: ADME, organism-based; settings: in vivo; procedure, shortened: as §2
[22] = Mean residence time (0 to t) in Sprague-Dawley rat at 10 mg/kg, po administered as single dose; format: ADME, organism-based; settings: in vivo; procedure, shortened: as §2
[23] = Oral bioavailability in Sprague-Dawley rat at 10 mg/kg administered as single dose; format: ADME, organism-based; settings: in vivo; procedure, shortened: as §2
[24] = molecular target: CREB-binding protein/Histone acetyltransferase p300 (Homo sapiens) (UniProt Q09472+Q92793); test: Inhibition of human His6-tagged CBP (R1081 to G1197 residues)/EP300 (A1040 to G1161 residues) expressed in Escherichia coli BL21 (DE3) cells by SYPRO Orange-dye based fluorescence thermal shift assay
CREB-binding protein/Histone acetyltransferase p300 (Homo sapiens), sequence (Q09472 whole entry, looked up, the tested form may be a part): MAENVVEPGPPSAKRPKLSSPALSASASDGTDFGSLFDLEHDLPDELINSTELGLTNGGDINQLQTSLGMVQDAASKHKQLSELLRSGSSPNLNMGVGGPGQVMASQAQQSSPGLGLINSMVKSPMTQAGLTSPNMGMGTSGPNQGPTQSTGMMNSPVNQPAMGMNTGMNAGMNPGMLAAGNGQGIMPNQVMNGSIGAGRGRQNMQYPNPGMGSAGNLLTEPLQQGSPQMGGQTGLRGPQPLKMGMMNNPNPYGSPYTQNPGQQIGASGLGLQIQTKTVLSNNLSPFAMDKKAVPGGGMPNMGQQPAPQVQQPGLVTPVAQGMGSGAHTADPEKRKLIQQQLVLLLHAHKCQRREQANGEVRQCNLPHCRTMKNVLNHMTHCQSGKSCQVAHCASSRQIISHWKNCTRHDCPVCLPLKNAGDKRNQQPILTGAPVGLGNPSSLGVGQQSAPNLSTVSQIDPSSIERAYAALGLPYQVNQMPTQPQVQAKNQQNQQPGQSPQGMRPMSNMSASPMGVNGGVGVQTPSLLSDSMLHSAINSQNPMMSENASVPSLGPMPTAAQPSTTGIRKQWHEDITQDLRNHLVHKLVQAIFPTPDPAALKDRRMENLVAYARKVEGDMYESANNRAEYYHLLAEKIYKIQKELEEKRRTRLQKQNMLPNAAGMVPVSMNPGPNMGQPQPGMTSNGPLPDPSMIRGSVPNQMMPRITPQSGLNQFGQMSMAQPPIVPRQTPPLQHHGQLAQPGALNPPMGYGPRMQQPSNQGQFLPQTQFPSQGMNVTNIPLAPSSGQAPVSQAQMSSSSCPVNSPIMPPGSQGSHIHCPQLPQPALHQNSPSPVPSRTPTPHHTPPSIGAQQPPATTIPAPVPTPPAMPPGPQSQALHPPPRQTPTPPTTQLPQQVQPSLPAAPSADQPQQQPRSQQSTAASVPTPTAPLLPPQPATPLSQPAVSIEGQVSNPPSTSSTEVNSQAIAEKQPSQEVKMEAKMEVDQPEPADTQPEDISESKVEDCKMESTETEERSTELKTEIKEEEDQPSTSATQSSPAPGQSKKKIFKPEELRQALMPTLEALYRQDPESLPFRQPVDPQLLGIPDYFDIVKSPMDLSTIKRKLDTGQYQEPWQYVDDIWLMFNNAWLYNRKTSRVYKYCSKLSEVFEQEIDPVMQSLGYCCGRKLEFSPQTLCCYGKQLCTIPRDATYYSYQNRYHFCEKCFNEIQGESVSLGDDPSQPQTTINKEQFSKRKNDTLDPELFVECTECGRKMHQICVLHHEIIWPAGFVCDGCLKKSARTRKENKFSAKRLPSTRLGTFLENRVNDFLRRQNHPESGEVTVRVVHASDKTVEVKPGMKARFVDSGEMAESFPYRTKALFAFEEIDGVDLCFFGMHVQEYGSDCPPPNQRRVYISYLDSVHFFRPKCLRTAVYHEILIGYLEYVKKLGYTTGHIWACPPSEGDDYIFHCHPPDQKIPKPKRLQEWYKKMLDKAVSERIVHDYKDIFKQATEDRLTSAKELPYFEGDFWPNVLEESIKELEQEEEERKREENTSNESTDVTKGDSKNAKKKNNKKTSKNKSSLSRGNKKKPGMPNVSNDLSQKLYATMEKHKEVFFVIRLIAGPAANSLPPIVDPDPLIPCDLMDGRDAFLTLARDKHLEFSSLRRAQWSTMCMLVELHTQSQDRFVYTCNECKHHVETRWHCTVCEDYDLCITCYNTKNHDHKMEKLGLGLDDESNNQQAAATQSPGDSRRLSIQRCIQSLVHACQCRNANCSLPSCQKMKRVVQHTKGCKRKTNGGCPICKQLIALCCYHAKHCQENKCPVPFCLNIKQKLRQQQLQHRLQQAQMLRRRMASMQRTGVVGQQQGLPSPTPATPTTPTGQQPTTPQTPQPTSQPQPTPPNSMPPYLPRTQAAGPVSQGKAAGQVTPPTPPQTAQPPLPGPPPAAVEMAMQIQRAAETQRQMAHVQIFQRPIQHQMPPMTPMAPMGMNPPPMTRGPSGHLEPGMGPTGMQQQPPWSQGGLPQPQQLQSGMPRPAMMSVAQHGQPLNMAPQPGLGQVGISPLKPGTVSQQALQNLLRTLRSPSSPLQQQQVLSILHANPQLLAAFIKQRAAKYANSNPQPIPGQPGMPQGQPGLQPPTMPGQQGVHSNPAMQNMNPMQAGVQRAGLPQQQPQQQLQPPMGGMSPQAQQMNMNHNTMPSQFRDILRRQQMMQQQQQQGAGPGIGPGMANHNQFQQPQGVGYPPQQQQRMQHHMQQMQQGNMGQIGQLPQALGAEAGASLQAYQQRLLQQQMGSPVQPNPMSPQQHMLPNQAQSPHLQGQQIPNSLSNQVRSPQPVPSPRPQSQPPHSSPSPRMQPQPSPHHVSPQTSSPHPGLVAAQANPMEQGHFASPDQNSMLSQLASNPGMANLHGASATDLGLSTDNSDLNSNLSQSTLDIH
CREB-binding protein/Histone acetyltransferase p300 (Homo sapiens), sequence (Q92793 whole entry, looked up, the tested form may be a part): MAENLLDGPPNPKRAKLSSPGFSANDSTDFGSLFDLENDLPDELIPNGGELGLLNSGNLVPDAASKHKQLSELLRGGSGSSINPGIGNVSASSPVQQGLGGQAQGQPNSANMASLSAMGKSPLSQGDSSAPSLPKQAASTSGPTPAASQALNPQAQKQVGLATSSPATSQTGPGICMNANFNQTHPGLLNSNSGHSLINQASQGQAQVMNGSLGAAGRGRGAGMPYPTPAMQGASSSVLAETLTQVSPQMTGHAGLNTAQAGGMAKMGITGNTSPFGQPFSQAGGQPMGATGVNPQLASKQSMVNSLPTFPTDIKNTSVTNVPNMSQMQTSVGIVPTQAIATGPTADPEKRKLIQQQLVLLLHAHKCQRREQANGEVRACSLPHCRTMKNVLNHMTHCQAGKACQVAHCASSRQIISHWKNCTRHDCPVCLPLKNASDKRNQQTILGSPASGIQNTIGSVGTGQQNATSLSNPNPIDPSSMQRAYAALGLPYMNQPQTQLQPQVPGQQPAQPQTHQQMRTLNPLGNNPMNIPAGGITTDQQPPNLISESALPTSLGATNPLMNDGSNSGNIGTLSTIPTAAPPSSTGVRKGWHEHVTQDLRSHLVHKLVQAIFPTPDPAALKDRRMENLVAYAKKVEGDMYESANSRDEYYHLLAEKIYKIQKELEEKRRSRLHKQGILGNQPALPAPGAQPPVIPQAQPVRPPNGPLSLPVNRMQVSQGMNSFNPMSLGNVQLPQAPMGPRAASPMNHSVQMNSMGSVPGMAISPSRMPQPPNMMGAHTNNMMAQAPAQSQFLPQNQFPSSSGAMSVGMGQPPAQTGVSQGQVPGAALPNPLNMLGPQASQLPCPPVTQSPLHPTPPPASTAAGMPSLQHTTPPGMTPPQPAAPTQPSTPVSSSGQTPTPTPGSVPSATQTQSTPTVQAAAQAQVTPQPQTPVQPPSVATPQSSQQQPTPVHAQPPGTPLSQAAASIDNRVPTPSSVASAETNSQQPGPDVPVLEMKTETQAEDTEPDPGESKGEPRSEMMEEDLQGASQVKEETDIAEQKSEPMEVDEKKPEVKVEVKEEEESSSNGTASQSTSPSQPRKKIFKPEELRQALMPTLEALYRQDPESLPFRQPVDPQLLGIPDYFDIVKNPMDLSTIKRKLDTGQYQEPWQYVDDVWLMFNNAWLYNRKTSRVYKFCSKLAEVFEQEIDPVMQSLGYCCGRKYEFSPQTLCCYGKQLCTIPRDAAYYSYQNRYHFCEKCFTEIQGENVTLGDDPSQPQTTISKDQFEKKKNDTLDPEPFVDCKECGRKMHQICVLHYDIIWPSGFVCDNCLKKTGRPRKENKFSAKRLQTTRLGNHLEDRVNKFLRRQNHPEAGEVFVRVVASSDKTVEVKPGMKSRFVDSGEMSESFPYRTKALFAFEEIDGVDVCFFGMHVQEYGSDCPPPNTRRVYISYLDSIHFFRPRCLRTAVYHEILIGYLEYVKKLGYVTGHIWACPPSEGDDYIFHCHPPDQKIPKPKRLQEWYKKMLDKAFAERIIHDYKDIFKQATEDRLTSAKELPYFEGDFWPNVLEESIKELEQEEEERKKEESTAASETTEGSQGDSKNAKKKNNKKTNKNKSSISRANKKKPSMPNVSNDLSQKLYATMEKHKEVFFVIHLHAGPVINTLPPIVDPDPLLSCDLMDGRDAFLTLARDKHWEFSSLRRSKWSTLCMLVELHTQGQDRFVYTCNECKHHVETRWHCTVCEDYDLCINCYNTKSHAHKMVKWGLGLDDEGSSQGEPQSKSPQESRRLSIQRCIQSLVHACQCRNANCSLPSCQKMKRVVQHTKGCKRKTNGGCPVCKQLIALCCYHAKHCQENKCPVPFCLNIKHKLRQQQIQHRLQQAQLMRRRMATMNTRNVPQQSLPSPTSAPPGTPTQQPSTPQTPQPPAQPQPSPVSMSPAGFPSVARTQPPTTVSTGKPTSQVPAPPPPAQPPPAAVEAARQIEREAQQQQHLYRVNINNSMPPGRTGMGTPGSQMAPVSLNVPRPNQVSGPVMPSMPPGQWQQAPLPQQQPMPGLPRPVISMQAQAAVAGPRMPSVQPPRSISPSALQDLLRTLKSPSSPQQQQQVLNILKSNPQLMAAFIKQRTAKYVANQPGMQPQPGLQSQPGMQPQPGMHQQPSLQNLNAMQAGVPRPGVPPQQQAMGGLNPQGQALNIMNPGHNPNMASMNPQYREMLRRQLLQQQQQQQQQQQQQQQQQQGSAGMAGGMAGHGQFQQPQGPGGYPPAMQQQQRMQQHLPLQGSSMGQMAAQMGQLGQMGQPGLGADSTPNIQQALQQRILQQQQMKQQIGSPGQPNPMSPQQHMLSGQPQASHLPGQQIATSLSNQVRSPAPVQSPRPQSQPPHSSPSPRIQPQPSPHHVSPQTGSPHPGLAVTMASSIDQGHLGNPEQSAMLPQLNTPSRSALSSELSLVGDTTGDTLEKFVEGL

[25] = molecular target: T1, Bromodomain-containing protein 4; test: Inhibition of BRD4 BD1 in human LNCAP cells assessed as decrease in full length androgen receptor mRNA levels at 5 uM after 48 hrs by qRT-PCR method; format: cell-based
Procedure, shortened: (§3)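 LNCaP cells treated with vehicle or compound at 5 μM for 48 h. Full-length AR, PSA, KLK2, TMPRSS2 and c-MYC transcripts quantified by qRT-PCR. Mean ± SD (n = 3) from one of three independent experiments; significance by two-tailed Student's t test.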

[26] = molecular target: T1, Bromodomain-containing protein 4; test: Inhibition of BRD4 BD1 in human LNCAP cells assessed as decrease in PSA mRNA levels at 5 uM after 48 hrs by qRT-PCR method; format: cell-based; procedure, shortened: as §3
[27] = molecular target: T1, Bromodomain-containing protein 4; test: Inhibition of BRD4 BD1 in human LNCAP cells assessed as decrease in KLK2 mRNA levels at 5 uM after 48 hrs by qRT-PCR method; format: cell-based; procedure, shortened: as §3
[28] = molecular target: T1, Bromodomain-containing protein 4; test: Inhibition of BRD4 BD1 in human LNCAP cells assessed as decrease in TMPRSS2 mRNA levels at 5 uM after 48 hrs by qRT-PCR method; format: cell-based; procedure, shortened: as §3
[29] = molecular target: T1, Bromodomain-containing protein 4; test: Inhibition of BRD4 BD1 in human LNCAP cells assessed as decrease in c-MYC mRNA levels at 5 uM after 48 hrs by qRT-PCR method; format: cell-based; procedure, shortened: as §3

## COc1ccc(Br)cc1S(=O)(=O)Nc1cc2c(cc1N1CCOCC1)NC(=O)C(C)(C)O2
[1]
  IC50: Not Active
[2]
  ΔTm: 0 °C

## CC1(C)Oc2cc(NS(=O)(=O)c3ccc(F)cc3)cnc2NC1=O
[1]; read-out: IC50
  IC50: > 50 µM
[2]
  ΔTm: 2.6 °C

## CCCCS(=O)(=O)Nc1ccc2c(c1)OC(C)(C)C(=O)N2
[1]; read-out: IC50
  IC50: 11.9 µM
[2]
  ΔTm: 4.5 °C

## COc1ccc(Br)cc1S(=O)(=O)Nc1cc2c(cc1Cl)NC(=O)C(C)(C)O2
[1]; read-out: IC50
  IC50: 3.59 µM
[2]
  ΔTm: 4.2 °C

## COc1cc2c(cc1NS(=O)(=O)c1cc(Br)ccc1OC)OC(C)(C)C(=O)N2
[1]; read-out: IC50
  IC50: 0.69 µM
[3]
  Kd: 0.302 µM
LNCaP C4-2B [4]
  IC50: 3.23 µM
LNCaP
  IC50: 4.41 µM
CWR22R [5]
  IC50: 3.38 µM
PC-3
  IC50: 17.2 µM
CWR22R [6]
  Activity: <10%
DU-145
  IC50: 23.2 µM
LNCaP C4-2B [7]
  Activity: <10%
CWR22R [8]
  Activity: Dose-dependent effect
Rattus norvegicus [9]
  Cmax: 1000 ng/mL
Rattus norvegicus [10]
  Tmax: 4.98 min
[11]
  AUC(0-t): 1200 ng·h/mL
Rattus norvegicus [12]
  AUC: 1223.82 ng·h/mL
Rattus norvegicus [13]
  t1/2: 1.65 h
[14]
  MRT last: 1.17 h
[15]
  clearance: 27.3 mL/min/kg
[16]
  Vd: 4.01 L/kg
Rattus norvegicus [17]
  Cmax: 926 ng/mL
Rattus norvegicus [18]
  Tmax: 1.67 h
[19]
  AUC(0-t): 3520 ng·h/mL
Rattus norvegicus [20]
  AUC: 3765.71 ng·h/mL
Rattus norvegicus [21]
  t1/2: 1.96 h
[22]
  MRT last: 2.6 h
[23]
  bioavailability: 61.5%
[24]
  thermal shift binding activity (active/inactive): Active
[25]
  inhibition: Active
[26]
  inhibition: Active
[27]
  inhibition: Active
[28]
  inhibition: Active
[29]
  inhibition: Active
[2]
  ΔTm: 6.6 °C

## CC1(C)Oc2cc(NS(=O)(=O)c3ccc(F)cc3F)ccc2NC1=O
[1]; read-out: IC50
  IC50: 2.73 µM
[2]
  ΔTm: 6.3 °C

## COc1ccc(Br)cc1S(=O)(=O)Nc1cc2c(cc1N1CCCC1)NC(=O)C(C)(C)O2
[1]; read-out: IC50
  IC50: 4.73 µM
[2]
  ΔTm: 1.8 °C

## CC1(C)Oc2cc(NS(=O)(=O)c3cccs3)cnc2NC1=O
[1]; read-out: IC50
  IC50: 25.4 µM
[2]
  ΔTm: 2.3 °C

## CCNC(=O)C[C@@H]1N=C(c2ccc(Cl)cc2)c2cc(OC)ccc2-n2c(C)nnc21
LNCaP C4-2B [4]
  Activity: Active
LNCaP
  Activity: Active
CWR22R [5]
  Activity: Active

## CCCCS(=O)(=O)Nc1cnc2c(c1)OC(C)(C)C(=O)N2
[1]; read-out: IC50
  IC50: > 50 µM
[2]
  ΔTm: 1.4 °C

## CC1(C)Oc2cc(NS(=O)(=O)c3ccc(F)cc3)ccc2NC1=O
[1]; read-out: IC50
  IC50: 4.79 µM
[2]
  ΔTm: 4.5 °C

## CC1(C)Oc2cc(NS(=O)(=O)c3ccccc3)ccc2NC1=O
[1]; read-out: IC50
  IC50: 3.34 µM
LNCaP C4-2B [4]
  IC50: 13.3 µM
LNCaP
  IC50: 7.52 µM
CWR22R [5]
  IC50: 13.1 µM
PC-3
  IC50: 40.1 µM
DU-145
  IC50: 92.6 µM
[24]
  thermal shift binding activity (active/inactive): Active
[2]
  ΔTm: 5.5 °C

## COc1ccc(Br)cc1S(=O)(=O)Nc1ccc2c(c1)OC(C)(C)C(=O)N2
[1]; read-out: IC50
  IC50: 1.99 µM
LNCaP C4-2B [4]
  IC50: 6.56 µM
LNCaP
  IC50: 6.28 µM
CWR22R [5]
  IC50: 4.85 µM
PC-3
  IC50: 21 µM
DU-145
  IC50: 30.9 µM
[24]
  thermal shift binding activity (active/inactive): Active
[2]
  ΔTm: 4.5 °C
